Assay results from different studies.
Organism: Salmonella enterica
Read-out: microbial growth

For `CCn1cc(C(=O)O)c(=O)c2ccc(C)nc21`, the MIC was 15.6 µg/mL (broth dilution; TYPHI; 24 h).
The MIC of `CCCCCCCCCCCC(=O)OC[C@H]1O[C@@H](n2cc(C)c(=O)[nH]c2=O)C[C@@H]1O` is reported as 1 µg/mL (broth dilution; TYPHI).
The MIC of `CC1(C)S[C@@H]2[C@H](NC(=O)[C@H](N)c3ccccc3)C(=O)N2[C@H]1C(=O)O` is reported as 32 µg/mL (broth dilution; PARATYPHI; 16 h).
For `O=C(O)c1cn(C2CC2)c2cc(N3CCNCC3)c(F)cc2c1=O`, the MIC was 62.5 µg/mL (broth dilution; TYPHI; 24 h).
`CO/N=C(\C(=O)N[C@@H]1C(=O)N2C(C(=O)O)=C(CSC(=O)c3ccco3)CS[C@H]12)c1csc(N)n1` gave an MIC of 1 µg/mL (ENTERITIDIS; 20 h; pH 5.5).
The MIC of `CC1=NN(CNc2ccc(Cl)cc2)C(=O)C1=NNn1c(-c2ccccc2)nc2ccccc2c1=O` is reported as 103 µM (broth dilution; PARATYPHI; 24 h).
For `CO/N=C(\C(=O)N[C@@H]1C(=O)N2C(C(=O)O)=C(CSc3nc(=O)c(=O)[nH]n3C)CS[C@H]12)c1csc(N)n1`, the MIC was 0.125 µg/mL (CHOLERAESUIS; 20 h; pH 5.5).
The MIC of `CCCCCCCCCCCC(=O)OC[C@H]1O[C@@H](n2cc(C)c(=O)[nH]c2=O)C[C@@H]1OC(=O)c1ccc(C(C)(C)C)cc1` is reported as 0.5 µg/mL (broth dilution; TYPHI).
`CCN1CCN(c2cc3c(cc2F)c(=O)c(C(=O)O)cn3C2CC2)CC1` has an MIC of 0.0625 µg/mL (CHOLERAESUIS; 20 h; pH 7.2).
With `CO[C@H]1O[C@H](COC(c2ccccc2)(c2ccccc2)c2ccccc2)[C@@H](OC(=O)c2ccc(C(C)(C)C)cc2)[C@H](OC(=O)c2ccc(C(C)(C)C)cc2)[C@H]1OC(=O)c1ccc(C(C)(C)C)cc1` the MIC was 2 µg/mL (broth dilution; TYPHI).
For `O=C1NN=C(N=Cc2ccc(O)cc2O)C1=NNn1c(-c2ccccc2)nc2ccccc2c1=O`, the MIC was 53.5 µM (broth dilution; PARATYPHI; 24 h).
`CS(=O)(=O)c1ccc([C@@H](O)[C@@H](CF)NC(=O)C(Cl)Cl)cc1` gave an MIC of 4 µg/mL (CHOLERAESUIS; 20 h; pH 7).
With `CC(=O)NCN1N=C(C)C(=NNn2c(-c3ccccc3)nc3ccccc3c2=O)C1=O` the MIC was 59.9 µM (broth dilution; PARATYPHI; 24 h).
The MIC of `[H]/N=C(/N)N[C@H]1[C@H](O)[C@@H](O)[C@H](O[C@@H]2O[C@@H](C)[C@](O)(C=O)[C@H]2O[C@@H]2O[C@@H](CO)[C@H](O)[C@@H](O)[C@@H]2NC)[C@@H](N/C(N)=N\[H])[C@@H]1O` is reported as 4100 µg/mL (CHOLERAESUIS; 20 h; pH 7).
`CC1=NN(CNc2ccccc2[N+](=O)[O-])C(=O)C1=NNn1c(-c2ccccc2)nc2ccccc2c1=O` gave an MIC of 50.4 µM (broth dilution; PARATYPHI; 24 h).
`C[C@H]1COc2c(N3CCN(C)CC3)c(F)cc3c(=O)c(C(=O)O)cn1c23` gave an MIC of at most 0.03 µg/mL (agar dilution; TYPHI).
`O=C1NN=C(N=Cc2ccccc2)C1=NNn1c(-c2ccccc2)nc2ccccc2c1=O` has an MIC of 114 µM (broth dilution; PARATYPHI; 24 h).
The MIC of `O=C(N[C@H](CO)[C@H](O)c1ccc([N+](=O)[O-])cc1)C(Cl)Cl` is reported as 2 µg/mL (CHOLERAESUIS; 20 h; pH 5.5).
`CC1=NN(CNc2ccc(C(=O)O)cc2)C(=O)C1=NNn1c(-c2ccccc2)nc2ccccc2c1=O` has an MIC of 50.5 µM (broth dilution; PARATYPHI; 24 h).
For `C[C@H]1[C@H](NC(=O)/C(=N\OC(C)(C)C(=O)O)c2csc(N)n2)C(=O)N1S(=O)(=O)O`, the MIC was at most 0.03 µg/mL (agar dilution; TYPHI).
